Experimental data as given in ChEMBL document CHEMBL3425410, “Specificity and inhibitory mechanism of andrographolide and its analogues as antiasthma agents on NF-κB p50” (J Nat Prod, 2015).
Active and inactive are the calls of the source. The rule behind the calls is not given here.

How the values were obtained:
[1] = Cytotoxicity against human Jurkat T cells assessed as appearance of viable cells at 25 uM after 24 hrs by annexin V-FLUOS/propidium iodide staining-based flow cytometric analysis; format: cell-based; details: read-out: Activity
In short: (§1)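 Jurkat T lymphocytes kept at 37 °C, 5% CO2 in RPMI1640 with 10% FBS and 1% streptomycin/penicillin. Exposed to 25 μM compound for 24 h, then stained with annexin-V-FLUOS and propidium iodide and read by flow cytometry. Viable cells are negative for both stains.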

[2] = Cytotoxicity against human Jurkat T cells assessed as appearance of late apoptotic cells at 25 uM after 24 hrs by annexin V-FLUOS/propidium iodide staining-based flow cytometric analysis; format: cell-based; in short: as §1
[3] = target: T1, Nuclear factor NF-kappa-B p105 subunit (Homo sapiens) (UniProt P19838); assay: Inhibition of TNF-alpha-stimulated NF-kappaB p50 (unknown origin) expressed in HEK293 cells at 1 to 100 uM preincubated for 4 hrs followed by TNF-alpha challenge measured after 24 hrs by secreted alkaline phosphatase reporter assay; format: cell-based
T1 sequence (whole entry): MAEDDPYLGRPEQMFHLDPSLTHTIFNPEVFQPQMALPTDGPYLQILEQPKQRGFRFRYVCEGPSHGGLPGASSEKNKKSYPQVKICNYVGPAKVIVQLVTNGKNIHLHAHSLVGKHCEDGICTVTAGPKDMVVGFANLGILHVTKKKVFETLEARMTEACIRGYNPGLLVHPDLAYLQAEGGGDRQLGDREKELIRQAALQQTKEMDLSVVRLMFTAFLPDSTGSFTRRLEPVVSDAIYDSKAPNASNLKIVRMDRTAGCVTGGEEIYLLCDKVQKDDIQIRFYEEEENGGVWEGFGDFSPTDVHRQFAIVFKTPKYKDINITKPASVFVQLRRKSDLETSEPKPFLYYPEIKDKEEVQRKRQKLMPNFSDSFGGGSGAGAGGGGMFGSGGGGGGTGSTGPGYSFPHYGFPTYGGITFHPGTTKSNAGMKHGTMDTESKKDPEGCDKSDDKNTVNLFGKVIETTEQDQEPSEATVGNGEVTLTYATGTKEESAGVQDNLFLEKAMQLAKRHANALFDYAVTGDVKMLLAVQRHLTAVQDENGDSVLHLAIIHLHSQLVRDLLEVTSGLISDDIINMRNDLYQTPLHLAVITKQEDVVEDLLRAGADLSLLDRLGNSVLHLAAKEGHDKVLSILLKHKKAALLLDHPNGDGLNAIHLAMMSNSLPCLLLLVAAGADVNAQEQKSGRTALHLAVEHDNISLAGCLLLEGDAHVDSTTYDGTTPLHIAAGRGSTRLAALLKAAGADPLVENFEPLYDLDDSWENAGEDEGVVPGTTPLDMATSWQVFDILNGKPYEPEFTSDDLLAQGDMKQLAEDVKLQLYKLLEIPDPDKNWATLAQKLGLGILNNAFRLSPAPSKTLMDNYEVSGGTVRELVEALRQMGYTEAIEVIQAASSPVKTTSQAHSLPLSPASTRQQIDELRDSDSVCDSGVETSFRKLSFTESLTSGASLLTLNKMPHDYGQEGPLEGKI
In short: (§2)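 HEK293 stably transfected with NF-κB/SEAP, grown in DMEM/10% FBS/500 μg/mL G418 and seeded at ~2 × 10^5 cells/well to ~70% confluence. Pretreated 4 h with rising compound concentrations or 0.05% DMSO, then TNF-α 10 ng/mL for 24 h. Secreted SEAP measured by kit, with TNF-α-induced untreated cells as 100%. Quadruplicates, mean; IC50 from the concentration curve.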

[4] = target: T1, Nuclear factor NF-kappa-B p105 subunit (Homo sapiens); assay: Binding affinity to 6His-tagged recombinant human NF-kappaB p50 N-terminal domain expressed in Escherichia coli BL21 (DE3) up to 10:1 compound to protein molar ratio after 2 hrs by mass spectrometric analysis
In short: (§3)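 Recombinant 6His-tagged p50 NTD (E. coli BL21(DE3), Ni-NTA then Superdex 200 gel filtration, dialysed into PBS) at 20 μM, incubated with compound in PBS with 1 mM EDTA, 10 μM β-mercaptoethanol, 5% glycerol (v/v), 37 °C, 2 h. Acetic acid quench, reversed-phase column, ESI-MS at m/z 500–3000. Reaction extent scored from adduct versus unbound protein across rising molar ratios.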

[5] = Cytotoxicity against human Jurkat T cells assessed as appearance of necrotic cells at 25 uM after 24 hrs by annexin V-FLUOS/propidium iodide staining-based flow cytometric analysis; format: cell-based; in short: as §1
[6] = Cytotoxicity against human Jurkat T cells assessed as appearance of early apoptotic cells at 25 uM after 24 hrs by annexin V-FLUOS/propidium iodide staining-based flow cytometric analysis; format: cell-based; in short: as §1
[7] = target: T2, Nuclear factor NF-kappa-B p105 subunit (Homo sapiens, UniProt P19838); assay: (§4) Inhibition of TNF-alpha-stimulated NF-kappaB p50 (unknown origin) expressed in HEK293 cells preincubated for 4 hrs followed by TNF-alpha challenge measured after 24 hrs by secreted alkaline phosphatase reporter assay; format: cell-based; in short: as §2
T2 sequence (P19838 whole entry): T1 sequence (whole entry)

[8] = Cytotoxicity against human Jurkat T cells assessed as apoptosis after 24 hrs by annexin V-FLUOS/propidium iodide staining-based flow cytometric analysis; format: cell-based; in short: as §1
[9] = target: T1, Nuclear factor NF-kappa-B p105 subunit (Homo sapiens); assay: as §4; format: cell-based; in short: as §2
[10] = target: T1, Nuclear factor NF-kappa-B p105 subunit (Homo sapiens); assay: Binding affinity to 6His-tagged recombinant human NF-kappaB p50 N-terminal domain expressed in Escherichia coli BL21 (DE3) up to 50:1 compound to protein molar ratio after 2 hrs by mass spectrometric analysis; in short: as §3
[11] = target: T1, Nuclear factor NF-kappa-B p105 subunit (Homo sapiens); assay: Binding affinity to 6His-tagged recombinant human NF-kappaB p50 N-terminal domain expressed in Escherichia coli BL21 (DE3) at 4:1 compound to protein molar ratio after 2 hrs by mass spectrometric analysis; in short: as §3

In the case of `C[C@]1(CO)[C@H]2CCC(=O)[C@@H](C/C=C3\CCOC3=O)[C@]2(C)CC[C@H]1O`, the viability at 24 h, 25 µM [1] is reported as 87.9%, the Activity [2] is reported as 5.52% and the inhibition [3] is reported as “inactive”. For the same molecule, the Activity [4] was “inactive”, the Activity [5] was 0.33% and the Activity [6] was 6.29%.
For `C=C1CC[C@@H]2[C@](C)(CO)[C@H](O)CC[C@@]2(C)[C@@H]1C/C=C1\C=COC1=O`, the viability at 24 h, 25 µM [1] was 82.6%, the Activity [2] was 1.57% and the inhibition [3] was “inactive”. The Activity [4] was “inactive”, the Activity [5] was 0.3% and the Activity [6] was 15.55%.
In the case of `C=C1CC[C@@H]2[C@](C)(CO)[C@H](O)CC[C@@]2(C)[C@@H]1C/C=C1/C(=O)OC[C@H]1O` [ANDROGRAPHOLIDE], the viability at 24 h, 25 µM [1] is reported as 54.2%, the Activity [2] is reported as 9.1% and the Activity [5] is reported as 1.39%. The Activity [6] was 35.3% and the IC50 [7] was 49.6 µM.
In the case of `C=C1CC[C@@H]2[C@](C)(CO[C@@H]3O[C@H](CO)[C@@H](O)[C@H](O)[C@H]3O)CCC[C@@]2(C)[C@@H]1CCC1=CCOC1=O` [NEOANDROGRAPHOLIDE], the Activity [4] is reported as “inactive”, the Activity [8] is reported as “Non-toxic” and the inhibition [9] is reported as “inactive”.
With `C[C@]1(CO)[C@H]2CCC(=O)[C@@H](C/C=C3/SC(=S)NC3=O)[C@]2(C)CC[C@H]1O` the viability at 24 h, 25 µM [1] was 84.1%, the Activity [2] was 7.96% and the inhibition [3] was “inactive”. For the same molecule, the Activity [4] was “inactive”, the Activity [5] was 1.05% and the Activity [6] was 6.91%.
In the case of `C=C1CC[C@@H]2[C@](C)(CO)[C@H](O)CC[C@@]2(C)[C@@H]1/C=C/C1=CCOC1=O`, the viability at 24 h, 25 µM [1] is reported as 87.5%, the Activity [2] is reported as 1.31% and the inhibition [3] is reported as “inactive”. For the same molecule, the Activity [10] was “Active”, the Activity [5] was 0.25% and the Activity [6] was 10.89%.
With `C=C1CC[C@@H]2[C@](C)(COC(C)=O)[C@H](OC(C)=O)CC[C@@]2(C)[C@@H]1C/C=C1\C=COC1=O` the viability at 24 h, 25 µM [1] was 13.6%, the Activity [2] was 47.95% and the Activity [11] was “Active”. It also gave an Activity [5] of 0.24%, an Activity [6] of 38.24% and an IC50 [7] of 11.1 µM.
In the case of `C=C1CC[C@@H]2[C@](C)(CO)[C@H](O)CC[C@@]2(C)[C@@H]1CCC1=CCOC1=O` [DEOXYANDROGRAPHOLIDE], the Activity [4] is reported as “inactive”, the Activity [8] is reported as “Non-toxic” and the inhibition [9] is reported as “inactive”.
